Laboratory results published in ChEMBL document CHEMBL2177098, “Synthesis and evaluation of novel ¹⁸F labeled 2-pyridinylbenzoxazole and 2-pyridinylbenzothiazole derivatives as ligands for positron emission tomography (PET) imaging of β-amyloid plaques” (J Med Chem, 2012).

Key:
[1] = Displacement of [125I]-IMPY from amyloid beta (1 to 42) fibrils after 2 hrs by gamma-counting analysis
Procedure, shortened: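 Competition binding with aggregated Aβ1-42 fibrils and [125I]IMPY (60000−100000 cpm/100 μL) in 0.05% BSA (1 mL total); inhibitors 10⁻⁴−10^−8.5 M in ethanol. Incubated 37 °C for 2 h, then GF/B vacuum filtration with PBS (0.02 M, pH 7.4) washes and γ counting. Three repeats; IC50 converted to Ki by Cheng−Prusoff.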

[2] = tested on: Brain; experiment: Ratio of drug uptake in brain at 2 mins to drug uptake in brain at 60 mins in iv dosed ICR mouse; format: ADME, organism-based; conditions: in vivo

Ki [1]: 6.7 nM
Ratio [2]: 3.13
SMILES: CNc1ccc(/C=C/c2ccc(OCCOCCOCC[18F])cc2)cc1 [FLORBETABEN F18]
